Data reported in ChEMBL document CHEMBL4513216, “Probing the Open Global Health Chemical Diversity Library for Multistage-Active Starting Points for Next-Generation Antimalarials” (ACS Infect Dis, 2020).

Experiment: Toxicity liver stage against HepG2, at 10uM
Format: cell-based
Set-up: test concentration 10 uM, cell line HepG2-A16-CD81EGFP
Details: human, HepG2-A16-CD81EGFP cells; read-out: INHIBITION
Summary of the method: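 Uninfected HepG2-A16-CD81EGFP cells, 3 × 10^3 per well, 1536-well, plated on prespotted compound at 10 μM final, parasite-free screening media added to match infected plates; puromycin 10 μM positive, DMSO 0.5% negative; run in parallel with 48 h PbLuc assay at 37 °C, 5% CO2; viability by CellTiter-Glo luminescence, normalized to controls.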

Structure (SMILES) | cytotoxicity at 10 µM [%]
CCNC(=O)C1(Cc2ccc(-c3ccccc3)cc2)CCCNC1 (configuration not stated) | -3.73
COCCNC(=O)C(C)S(=O)(=O)c1ccc(OC)cc1 (configuration not stated) | 4.4
Cc1ccc(NCCCNc2nccc(-c3cn(C)nc3C)n2)nc1 | 14.5
CC(C)c1ncncc1C(=O)N1CCN(Cc2ccsc2)CC1 | -4.49
CN(C)C(=O)CN1CC[C@@H]2O[C@@H](COCc3cccnc3)CC[C@@H]21 | -67.2
C1CC(CN2CCCCC2C2OCCO2)C1 (configuration not stated) | -12.8
COc1ccc(-n2cccn2)c(CN2CCOCC(CN(C)C)C2)c1 (configuration not stated) | -14.6
CCc1[nH]n(C)c(=N)c1-c1ccc2c(c1)OCO2 | -45.1
COCCC(=O)N1CCCC(c2n[nH]cc2C)C1 (configuration not stated) | -1.75
CS(=O)(=O)CCCNC1(c2cccc(F)c2)CC1 | -3.39
c1cnc(N2CCCC3(CCN(Cc4ccncc4)C3)C2)nc1 (configuration not stated) | 0.436
CC(=O)N1CCCC(C(=O)Nc2ccccc2Cc2ccccc2)C1 (configuration not stated) | 3.88
N#CC1(NC(=O)c2ccc(F)cc2OC(F)F)CCOCC1 | 2.24
O=C(NCc1cccs1)[C@H]1CO[C@H]2CCN(C3CCCC3)C[C@H]2C1 | -110
CCOc1cccc2c1OCC(=O)N(c1ccc(N(C)C)cc1)C2 | 4.28
Clc1ccc(OCCCN2CCN(c3cnccn3)CC2)cc1 | -8.11
CN(C)c1cc(C2CCN(C(=O)c3cnn(C)c3)CC2)ccn1 | 0.075
O=C(C1CN(c2ncc(F)cn2)CC12CCOCC2)N1CC=CC1 (configuration not stated) | 9.49
CC(C)CCN1CCc2cc(C(=O)N(C)C)c(NCC3CC3)nc2CC1 | 4.71
COc1ccccc1N1CC(NC(=O)Cn2cc(C(C)C)nn2)CC1=O (configuration not stated) | 11.5
CCc1nc(C2CCCN(C(=O)NC(C)C)C2)no1 (configuration not stated) | -14

Structure (SMILES) | cytotoxicity at 10 µM [%]
COCCN1C[C@@H]2CN(Cc3ccoc3)CCC[C@]2(C(=O)O)C1 | -139
Cc1ccc(S(=O)(=O)NCC2COCc3c(C)nnn3C2)cc1F (configuration not stated) | -4.55
O=C(NCc1ccco1)[C@@H]1CC[C@@H]2[C@@H](CCN2CC2CC2)O1 | -4.48
O=C(CCCC(=O)NCc1cccc(Br)c1)NCCN1CCCC1 | -7.47
CNc1nc(CNC(=O)Nc2cccc(-n3ccc(C)n3)c2)cs1 | -15.7
CCCSc1ccccc1NC(=O)N1CCC(N2CCSCC2)CC1 | -4.73
Cc1cccc(C(=O)N2CCCCC2c2nc3cc(F)ccc3[nH]2)n1 (configuration not stated) | -1.99
Cn1c(C2CC2)nc2c1CCN(Cc1nc(Cc3ccccc3)no1)C2 | -6.37
Cn1nccc1-c1cnc2n1CCNC21CCN(C(=O)C2(C)CC2)CC1 | -111
CC(C)C(=O)N1CCCC12CCN(C(=O)c1ccno1)C2 (configuration not stated) | 7.49
Cc1nnc(C(C)N2CCCN(Cc3noc(C4CC4)n3)CC2)o1 (configuration not stated) | -21.2
Cc1cc(F)c(C(C(=O)O)N2CCN(Cc3ccccn3)CC2)cc1Cl (configuration not stated) | 4.2
CCCN1CCCn2nc(CNS(=O)(=O)c3ccc(F)cc3)cc2C1 | -8.57
CC(=O)NCCNC(=O)c1cnc(-c2ccccc2)nc1 | 6.56
Cc1cc(CN2CCC(c3cc(Cc4ccccc4)n[nH]3)CC2)[nH]n1 | 7.54
COCCNC(=O)c1c(-n2cnnn2)sc2c1CCCC2 | 3.51
COCCN1C[C@@H]2[C@@H](OC)CCN(C(=O)c3cccc(OC)c3)[C@@H]2C1 | -1.01
Cc1cnn(CC2CCCN2C(=O)c2ccc(F)cc2Cl)c1 (configuration not stated) | 2.99
COc1cc(C(=O)N2CC[C@@H](NC(=O)c3ccccn3)[C@H](O)C2)ccn1 | 0.894
Cc1cc(CN(C)C(=O)c2ccnc(N(C)C)c2)no1 | 5.46
CCO[C@@H]1CO[C@@]2(CCCN(S(=O)(=O)c3ccccc3)C2)C1 | -77.2

Structure (SMILES) | cytotoxicity at 10 µM [%]
COc1ccc2c(c1)C(NCCc1c(C)noc1C)CCCO2 (configuration not stated) | -2.79
CCC(C)(NCC(=O)NC(=O)NC)c1nc(C)cs1 (configuration not stated) | -4.36
O=C1CN(C(=O)c2cc(-c3ccco3)nc3c(Cl)cccc23)CCN1 | -5.2
CNC(=O)NC(=O)C(C)Nc1ccccc1OCCOC (configuration not stated) | 2.24
CC(C)(C)C(=O)N1CCC(c2nc(O)cc(-c3ccncc3)n2)CC1 | -22
CCOCCCn1c(NC(=O)c2cc(C)on2)nc2ccccc21 | -31.3
COCCN(Cc1ccc(F)cc1Cl)C(=O)c1cc(C)n[nH]1 | 0.886
CCCc1nc(N2CCN(CC)CC2)c2c(n1)c(C)nn2CC | -9.41
CC[C@H]1CN2CC[C@H]1C[C@@H]2CNCc1ccc(N(C)C)cc1 | -5.66
CN(C)CCNC(=O)c1cc2n(n1)CCN(C(=O)c1ccc[nH]1)C2 | 2.58
COCCOc1ncccc1CNC(=O)N1CCCCCC1 | -36
N#Cc1cccnc1N1CCC(C2CCCCCN2C(N)=O)CC1 (configuration not stated) | -2.51
CC(C)(C)C(O)CN1CCN(CC(=O)NCC(F)(F)F)CC1 (configuration not stated) | -10.2
CC(Cn1ccnc1)NC(=O)N(C)Cc1ccsc1 (configuration not stated) | 2.69
CNC(=O)C1CCN(c2nccc(CCC(F)(F)F)n2)C1 (configuration not stated) | -11.4
CC(C)Oc1cccc(CNC(Cc2ccsc2)c2nccs2)c1 (configuration not stated) | 0.732
CC(C)N1CCC2(C=C(C(=O)NC3CC3)c3ccccc32)CC1 | 1.29
CC(C)n1cnc(-c2nc(C(=O)N3CCCC3)c3ccccn23)c1 | 6.47
CCc1noc(C2CCCCN2C(=O)c2cc(C)n(C)n2)n1 (configuration not stated) | 11.2
CN(Cc1ccno1)C(=O)c1cccc(CC2CCNCC2)c1 | -15.9
COc1ncccc1CNc1cc(N2CCCC2CO)ncn1 (configuration not stated) | -12.6

Structure (SMILES) | cytotoxicity at 10 µM [%]
Cc1noc(C2CCCN(C(=O)c3cc(Cl)cn3C)C2)n1 (configuration not stated) | 1.33
O=C(c1cnccn1)N1CCc2onc(Cn3cccn3)c2C1 | -0.25
CSCc1noc(CNC(=O)C2CCN(C(=O)C3CCC3)CC2)n1 | 6.35
O=C(CCOc1ccccc1Cl)N1CCN(c2cnccn2)CC1 | -29.2
CCOCC(O)CN1CCN(C(=O)C2CC2)CC1 (configuration not stated) | -7.2
CCNC(=O)[C@@H]1C[C@@H](N)CN1C(=O)Cc1cc(C)ccc1C | 1.87
Cc1cc2c(=O)n3c(nc2s1)CCN(C(=O)c1cnn(C)c1)CC3 | -1.94
CCCn1nc(C)c(CN(CCN(C)C)Cc2ccccn2)c1C | -0.641
COc1cc([C@@H]2N[C@H](c3nccs3)Cc3ccsc32)cc(OC)c1OC | 8.71
Cc1ccc(N2CCCC3(COCCN(c4ccccn4)C3)C2)nn1 (configuration not stated) | -119
CSCCC(=O)N1CCCC1c1nnc2n1CCCCC2 (configuration not stated) | -5.79
COc1cccc([C@@H]2CCN(Cc3cccc(C)n3)C[C@H]2O)c1 | 2.22
NC(=O)C1(c2cnccn2)CCCN1Cc1ccc(F)c(F)c1 (configuration not stated) | -14
COCCNc1ccccc1CNC(=O)NCc1ccc(C)s1 | 4.38
NC(=O)C1CCN(c2cncc(-n3cccn3)n2)CC1 | 12.5
O=C(NCc1ccc(CN2CCCC2)cc1)NC1(CO)CCCC1 | -63.4
CCOc1ccc(CN(CCC#N)CCN2CCOCC2)cc1OC | -9.98
CCC(C)(COc1ncccc1Cl)NCC(=O)NCC(C)C (configuration not stated) | -2.86
Cc1cnn(C2CCCN(C(=O)CCNS(C)(=O)=O)C2)c1 (configuration not stated) | -28.6
